Assay results as given in ChEMBL document CHEMBL3351398, “Discovery of a Potent and Selective DGAT1 Inhibitor with a Piperidinyl-oxy-cyclohexanecarboxylic Acid Moiety” (ACS Med Chem Lett, 2014).
Activity calls are given as the source filed them. The rule behind the calls is not given here.

How the values were obtained:
[1] = target: T1, Diacylglycerol O-acyltransferase 1 (Homo sapiens, UniProt O75907); test: Inhibition of human DGAT1
T1 sequence (O75907 whole entry): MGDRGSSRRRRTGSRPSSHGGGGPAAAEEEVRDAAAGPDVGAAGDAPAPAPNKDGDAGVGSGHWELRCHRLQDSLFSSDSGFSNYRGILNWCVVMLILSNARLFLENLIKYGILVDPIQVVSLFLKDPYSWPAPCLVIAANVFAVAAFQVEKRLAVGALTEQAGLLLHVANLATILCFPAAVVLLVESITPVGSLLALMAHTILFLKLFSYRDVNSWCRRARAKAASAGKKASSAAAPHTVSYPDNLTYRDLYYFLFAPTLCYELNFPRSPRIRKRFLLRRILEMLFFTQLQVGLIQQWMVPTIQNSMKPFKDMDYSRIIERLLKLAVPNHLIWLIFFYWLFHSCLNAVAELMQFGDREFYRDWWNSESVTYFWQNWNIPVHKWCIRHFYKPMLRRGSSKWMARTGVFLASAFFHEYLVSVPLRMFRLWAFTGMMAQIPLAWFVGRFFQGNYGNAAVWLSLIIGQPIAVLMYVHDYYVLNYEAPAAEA

[2] = target: T2, Sterol O-acyltransferase 1 (Homo sapiens) (UniProt P35610); test: Inhibition of human ACAT1 at 10 uM
T2 sequence (whole entry): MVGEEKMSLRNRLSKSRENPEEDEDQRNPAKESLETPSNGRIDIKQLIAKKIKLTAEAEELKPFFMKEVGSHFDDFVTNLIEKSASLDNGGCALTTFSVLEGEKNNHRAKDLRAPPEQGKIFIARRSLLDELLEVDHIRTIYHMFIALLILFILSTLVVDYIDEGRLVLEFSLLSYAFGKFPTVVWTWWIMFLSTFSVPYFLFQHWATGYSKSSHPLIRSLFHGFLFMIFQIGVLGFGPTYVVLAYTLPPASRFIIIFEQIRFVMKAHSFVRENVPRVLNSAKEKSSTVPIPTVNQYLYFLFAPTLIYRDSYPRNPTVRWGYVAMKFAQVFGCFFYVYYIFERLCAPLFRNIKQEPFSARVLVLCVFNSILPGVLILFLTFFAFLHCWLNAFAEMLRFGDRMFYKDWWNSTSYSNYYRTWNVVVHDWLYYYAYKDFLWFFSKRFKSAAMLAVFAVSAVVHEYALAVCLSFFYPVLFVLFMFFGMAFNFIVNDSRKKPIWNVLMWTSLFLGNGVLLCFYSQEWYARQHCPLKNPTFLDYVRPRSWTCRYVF
In short: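 Human ACAT1 inhibition was tested at a single concentration of 10 μM. The value is reported as percent inhibition.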

[3] = target: Voltage-gated inwardly rectifying potassium channel KCNH2 (Homo sapiens, UniProt Q12809); test: Displacement of radiolabeled MK499 from human ERG
In short: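 hERG off-target activity was measured in a competitive binding assay against radiolabeled MK-499. The value is reported as Ki.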

[4] = system: Mus musculus; test: Inhibition of plasma triglyceride accumulation in mouse at 10 mg/kg, po dosed 2 hrs before lipid challenge and measured at 18 hrs by lipid tolerance test; type: functional
In short: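 Mouse lipid tolerance test measuring plasma triglyceride excursion. Dosing was 10 mpk oral, with triglyceride reduction read at 18 h.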

[5] = target: T3, Sterol O-acyltransferase 1 (Homo sapiens, UniProt P35610); test: Inhibition of human ACAT1
T3 sequence (P35610 whole entry): T2 sequence (whole entry)

[6] = target: Adenosine receptor A2a (Homo sapiens, UniProt P29274); test: Binding affinity to human A2A receptor
In short: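 Recombinant human A2A receptor was tested in an in-house radioligand competition binding assay. The value is reported as Ki.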

[7] = target: T4, Diacylglycerol O-acyltransferase 1 (Mus musculus, UniProt Q9Z2A7); test: Inhibition of mouse DGAT1
T4 sequence (Q9Z2A7 whole entry): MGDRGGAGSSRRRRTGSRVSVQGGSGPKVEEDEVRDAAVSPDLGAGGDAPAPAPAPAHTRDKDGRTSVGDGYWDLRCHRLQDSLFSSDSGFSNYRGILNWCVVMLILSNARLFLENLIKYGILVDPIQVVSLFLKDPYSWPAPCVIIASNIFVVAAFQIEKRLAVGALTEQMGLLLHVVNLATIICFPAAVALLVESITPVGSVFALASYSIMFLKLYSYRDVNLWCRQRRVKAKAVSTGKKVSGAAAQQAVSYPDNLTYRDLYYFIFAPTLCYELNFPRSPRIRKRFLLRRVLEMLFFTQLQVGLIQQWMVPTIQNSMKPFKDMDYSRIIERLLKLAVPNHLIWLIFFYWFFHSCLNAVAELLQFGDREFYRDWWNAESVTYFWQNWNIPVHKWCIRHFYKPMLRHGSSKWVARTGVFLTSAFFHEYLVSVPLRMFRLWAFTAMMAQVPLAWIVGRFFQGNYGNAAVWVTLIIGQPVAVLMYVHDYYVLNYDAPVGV

[8] = organism: Homo sapiens; test: Selectivity index, ratio of Ki for human A2A receptor to KI IC50 for human DGAT1
[9] = system: Homo sapiens; test: Reduction in fasting triglyceride levels in familial chylomicronemia syndrome patient at 20 mg dosed daily; type: functional
[10] = system: Rattus norvegicus; test: Inhibition of plasma triglyceride accumulation in Sprague-Dawley rat at 10 mg/kg, po dosed 2 hrs before lipid challenge and measured at 18 hrs by lipid tolerance test; type: functional
[11] = system: Mus musculus; test: Reduction in cumulative body weight gain in wild type mouse at 10 mg/kg, po dosed daily for 6 days measured starting from day 3; type: functional, organism-based; set-up: dose 10 mg/kg
In short: (§1)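 Wild-type and DGAT1 knockout mice were dosed daily at 10 mpk for six days. Cumulative body weight gain and food intake were compared with vehicle-treated groups.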

[12] = system: Mus musculus; test: Reduction in food intake in DGAT1 knockout mouse at 10 mg/kg, po dosed daily for 6 days; type: functional, organism-based; set-up: dose 10 mg/kg
In short: (§2)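 Wild-type and DGAT1 knockout mice were dosed daily at 10 mpk for six days. Cumulative body weight gain and food intake were compared with vehicle-treated groups of the same genotype.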

[13] = system: Mus musculus; test: Reduction in food intake in wild type mouse at 10 mg/kg, po dosed daily for 6 days measured starting from day 3; type: functional, organism-based; set-up: dose 10 mg/kg; in short: as §2
[14] = system: Mus musculus; test: Reduction in cumulative body weight gain in DGAT1 knockout mouse at 10 mg/kg, po dosed daily for 6 days; type: functional, organism-based; set-up: dose 10 mg/kg; in short: as §1
[15] = Solubility in PBS buffer at pH 7; type: physicochemical
In short: (§3)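 High-throughput solubility test in PBS buffer at pH 2 and at pH 7. Free form and salt forms (TFA, formate, ammonium) were tested separately.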

[16] = Solubility in PBS buffer at pH 2; type: physicochemical; in short: as §3

Sequence of Voltage-gated inwardly rectifying potassium channel KCNH2 (Q12809 whole entry): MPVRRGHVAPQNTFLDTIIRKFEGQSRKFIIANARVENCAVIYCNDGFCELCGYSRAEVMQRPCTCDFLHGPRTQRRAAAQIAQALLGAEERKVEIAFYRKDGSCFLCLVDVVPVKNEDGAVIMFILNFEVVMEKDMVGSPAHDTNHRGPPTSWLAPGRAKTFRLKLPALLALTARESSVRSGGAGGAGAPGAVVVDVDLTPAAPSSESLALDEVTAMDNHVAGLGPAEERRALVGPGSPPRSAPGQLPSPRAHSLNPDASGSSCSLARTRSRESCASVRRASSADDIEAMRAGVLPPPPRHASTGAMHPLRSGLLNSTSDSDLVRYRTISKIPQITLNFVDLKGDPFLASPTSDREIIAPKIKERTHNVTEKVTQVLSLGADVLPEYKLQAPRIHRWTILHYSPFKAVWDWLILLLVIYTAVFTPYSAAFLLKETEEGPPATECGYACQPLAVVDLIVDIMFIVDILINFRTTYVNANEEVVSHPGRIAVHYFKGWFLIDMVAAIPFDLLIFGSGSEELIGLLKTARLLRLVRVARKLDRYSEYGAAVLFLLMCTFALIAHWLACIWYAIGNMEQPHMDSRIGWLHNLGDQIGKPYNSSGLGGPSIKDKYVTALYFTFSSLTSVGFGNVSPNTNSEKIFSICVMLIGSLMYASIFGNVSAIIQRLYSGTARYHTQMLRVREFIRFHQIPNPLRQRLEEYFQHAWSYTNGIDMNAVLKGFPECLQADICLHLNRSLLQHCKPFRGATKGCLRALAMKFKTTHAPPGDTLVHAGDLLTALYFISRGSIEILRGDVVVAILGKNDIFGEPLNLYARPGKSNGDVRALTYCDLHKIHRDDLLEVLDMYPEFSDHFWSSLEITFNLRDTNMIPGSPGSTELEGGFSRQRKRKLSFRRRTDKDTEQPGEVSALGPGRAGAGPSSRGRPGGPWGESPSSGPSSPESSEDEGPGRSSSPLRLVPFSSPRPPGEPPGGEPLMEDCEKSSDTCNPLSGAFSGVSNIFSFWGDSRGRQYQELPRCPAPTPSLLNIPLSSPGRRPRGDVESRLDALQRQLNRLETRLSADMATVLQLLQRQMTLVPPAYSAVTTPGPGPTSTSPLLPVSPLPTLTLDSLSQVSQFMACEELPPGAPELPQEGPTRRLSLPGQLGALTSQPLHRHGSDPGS
Sequence of Adenosine receptor A2a (P29274 whole entry): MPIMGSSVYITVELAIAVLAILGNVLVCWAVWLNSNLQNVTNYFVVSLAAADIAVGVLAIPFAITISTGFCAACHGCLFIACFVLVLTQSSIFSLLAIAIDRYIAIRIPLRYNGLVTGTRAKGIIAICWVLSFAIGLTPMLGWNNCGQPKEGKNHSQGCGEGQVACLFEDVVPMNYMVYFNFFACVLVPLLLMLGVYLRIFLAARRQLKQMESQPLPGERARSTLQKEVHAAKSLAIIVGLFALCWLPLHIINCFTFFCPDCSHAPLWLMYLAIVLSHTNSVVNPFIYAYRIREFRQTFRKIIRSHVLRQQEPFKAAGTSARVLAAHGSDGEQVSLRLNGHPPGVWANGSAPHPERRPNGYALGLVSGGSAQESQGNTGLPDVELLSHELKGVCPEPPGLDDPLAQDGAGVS

IC50 [1] [µM]	inhibition [2] [%]	IC50 [5] [µM]	Ki [6] [µM]	IC50 [7] [µM]	Selectivity ratio [8]	SMILES	Ki [3] [µM]	inhibition in vivo at 10 mg/kg [4] [%]	further results
0.0025	22	> 10	8	0.008	> 1000	O=C(O)[C@H]1CC[C@@H](OC2CCN(c3ccc(-c4nc5cc(C(F)(F)F)ccc5[nH]4)cn3)CC2)CC1	7	75	–
0.0029	4	> 10	3.5	0.029	> 1000	O=C(O)[C@H]1CC[C@H](OC2CCN(c3ccc(-c4nc5cc(Cl)ccc5[nH]4)cn3)CC2)CC1	4	75	–
–	–	–	–	–	–	O=C(O)C[C@H]1CC[C@H](c2ccc(-c3ccc(Nc4ccc(C(F)(F)F)nc4)cn3)cc2)CC1 [PRADIGASTAT]	–	–	inhibition (INH) [9]: 40%
0.0058	-2	> 10	> 10	0.026	> 1000	O=C(O)[C@H]1CC[C@@H](OC2CCN(c3ccc(-c4nc5cc(F)ccc5[nH]4)cn3)CC2)CC1	11	55	–
–	–	–	–	–	–	CC1(C)Oc2ncnc(N)c2N=C1c1ccc([C@H]2CC[C@H](CC(=O)O)CC2)cc1	–	–	inhibition in vivo at 10 mg/kg [10]: 100%
0.0022	13	> 10	–	0.011	–	O=C(O)[C@H]1CC[C@@H](OC2CCN(c3ccc(-c4nc5cc(Cl)ccc5[nH]4)cn3)CC2)CC1	15	52	–
–	5	> 10	9.7	0.11	–	O=C(O)[C@H]1CC[C@H](OC2CCN(c3ccc(-c4nc5cc(F)ccc5[nH]4)cn3)CC2)CC1	> 60	–	–
–	23	–	–	–	> 1000	O=C(O)[C@H]1CC[C@H](OC2CCN(c3ccc(-c4nc5cc(C(F)(F)F)ccc5[nH]4)cn3)CC2)CC1	–	–	Activity [11]: Active; Activity [12]: inactive; Activity [13]: Active; Activity [14]: inactive
–	–	–	–	–	–	O=C(O)C(F)(F)F.O=C(O)[C@H]1CC[C@H](OC2CCN(c3ccc(-c4nc5cc(C(F)(F)F)ccc5[nH]4)cn3)CC2)CC1	–	–	solubility [15]: 151 µM; solubility [16]: 130 µM
